ChEMBL document CHEMBL4665761, “Optimizing the Benefit/Risk of Acetyl-CoA Carboxylase Inhibitors through Liver Targeting” (J Med Chem, 2020)
In brackets after ≈: the same amount, converted by molar mass.

Tests used:
[1] = Half life in Wistar-Hannover rat plasma at 4 mg/kg, po and measured up to 24 hrs by LC/MS-MS analysis; type: ADME, organism-based
[2] = Tmax in Wistar-Hannover rat plasma at 4 mg/kg, po and measured up to 24 hrs by LC/MS-MS analysis; type: ADME, organism-based
Outline: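 Plasma concentration–time data, n = 2, averaged. Cmax and Tmax read directly from the data. AUC0–24 by the linear trapezoidal rule. F calculated as dose-normalized AUC PO/IV.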

[3] = Ratio of drug uptake in Wistar-Hannover rat unbound liver to plasma concentration at 30 mg/kg, po after 6 hrs by LC/MS-MS analysis; type: ADME, organism-based; conditions: other tissue
Outline: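 Male Wistar-Hannover rats (n = 2 or 3) dosed orally as a suspension in 0.5% methyl cellulose with 0.1% Tween 80. Plasma and liver sampled 6 h post-dose. Kp is total liver/plasma; Kpu,u uses unbound fractions from equilibrium dialysis of plasma and liver.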

[4] = Drug uptake in Wistar-Hannover rat liver at 30 mg/kg, po after 6 hrs by LC/MS-MS analysis; type: ADME, organism-based; conditions: read-out: Drug uptake
Outline: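 Male Wistar-Hannover rats, n = 2 or 3, given an oral suspension in 0.5% methyl cellulose with 0.1% Tween 80; one compound was dosed as the HCl salt. Total plasma and liver concentrations were measured 6 h post-dose. Kp = liver/plasma total concentration. Kpu,u uses fu values from equilibrium dialysis.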

Bile salt export pump = Bile salt export pump (Homo sapiens, UniProt O95342); assay: Inhibition of human BSEP expressed in baculovirus infected Hi5 insect cells in presence of taurocholic acid by LC-MS/MS analysis
Cytochrome P450 2C9 = Cytochrome P450 2C9 (Homo sapiens, UniProt P11712); assay: inhibition of CYP2C9 in human liver microsomes; type: ADME
[5] = Drug uptake in human hepatocytes assessed as passive diffusion clearance at 1 uM up to 15 mins in presence of rifamycin SV by LC-MS/MS analysis; type: ADME, cell-based, Hepatocyte; conditions: 0.25 h
Cytochrome P450 2C8 = Cytochrome P450 2C8 (Homo sapiens, UniProt P10632); assay: inhibition of CYP2C8 in human liver microsomes; type: ADME
[6] = target: Solute carrier family 22 member 6 (Homo sapiens, UniProt Q4U2R8); assay: Inhibition of human SLC22A6 expressed in HEK293 cells in presence of para-aminohippuric acid/metformin; type: cell-based
CHO = assay: Genotoxicity in CHO cells in presence of (aroclor-induced rat liver S9 fraction/NADPH by micronucleus test; type: toxicity, cell-based, Cricetulus griseus; conditions: chinese hamster
Outline: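 In vitro micronucleus assay in Chinese hamster ovary or TK6 cells, run with and without metabolic activation by aroclor-induced rat liver S9 fraction plus NADPH.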

Acetyl-CoA carboxylase 2 = Acetyl-CoA carboxylase 2 (Homo sapiens, UniProt O00763); assay: Uncompetitive inhibition of human ACC2 incubated for 15 mins in presence of ATP by Line weaver-Burk plot analysis
Outline: (§1)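 Radioenzymatic assay with purified ACC isozymes, measuring [14C]-bicarbonate incorporation into [14C]-malonyl-CoA. Mode of inhibition taken from substrate concentration-dependence experiments varying ATP or carbonate. IC50 dose-response run at saturating ATP.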

[7] = Thermodynamic solubility of the compound at pH 6.5 after 24 hrs; type: physicochemical; conditions: buffer, read-out: Therm_solubility
[8] = target: UDP-glucuronosyltransferase 1A4 (Homo sapiens, UniProt P22310); assay: Inhibition of UGT1A4 in human liver microsomes incubated for 30 mins in presence of UDPGA by LC-MS/MS analysis; type: ADME
Cytochrome P450 2C19 = Cytochrome P450 2C19 (Homo sapiens, UniProt P33261); assay: inhibition of CYP2C19 in human liver microsomes; type: ADME
[9] = target: UDP-glucuronosyltransferase 2B7 (Homo sapiens, UniProt P16662); assay: Inhibition of UGT2B7 in human liver microsomes incubated for 60 mins in presence of UDPGA by LC-MS/MS analysis; type: ADME
Acetyl-CoA carboxylase 1 = Acetyl-CoA carboxylase 1 (Rattus norvegicus, UniProt P11497); assay: Inhibition of rat ACC1 using acetyl-CoA as substrate incubated for 20 mins in presence of [14C]O3 by liquid scintillation counting method; outline: as §1
[10] = Thermodynamic solubility of the compound at pH 7.4 after 24 hrs; type: physicochemical; conditions: buffer, read-out: Therm_solubility
[11] = Inhibition of rat ACC2 using acetyl-CoA as substrate incubated for 20 mins in presence of [14C]O3 by liquid scintillation counting method
Outline: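 Purified rat isozyme in a 96-well radioenzymatic assay measuring incorporation of [14C]-bicarbonate into [14C]-malonyl-CoA. Dose-response run at saturating ATP, where IC50 approximates Ki for uncompetitive inhibitors.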

[12] = Toxicity in cynomolgus monkey assessed as reduction in platelet count at 3 to 10 mg/kg, po after 14 days; type: organism-based, Macaca fascicularis; conditions: in vivo, 336 h, dose 3-10 mg/kg, time 14 day
[13] = Inhibition of DNL in Sprague-Dawley rat assessed as reduction in DNL level in lung at 300 mg/kg, po pretreated with 1 hr followed by [14C]-acetate treatment and measured after 1 hr relative to control; type: functional; conditions: time 2 hrs
Outline: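 Sprague-Dawley rats given single oral doses of 0.03–300 mg/kg in 0.5% methyl cellulose vehicle, n = 16 per dose. Read-out is incorporation of 14C-acetate into lipids in liver, bone marrow and lung, measured at 2 h post-dose relative to vehicle. Data are mean ± SEM. EC50 is reported with a 95% confidence interval.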

[14] = Thermodynamic solubility of the compound at pH 1.2 after 24 hrs; type: physicochemical; conditions: buffer, read-out: Therm_solubility
[15] = Ratio of drug uptake in Wistar-Hannover rat unbound liver to plasma concentration at 10 mg/kg, po after 6 hrs by LC/MS-MS analysis; type: ADME, organism-based; conditions: other tissue
Outline: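 Male Wistar-Hannover rats (n = 2 or 3) dosed orally as a suspension in 0.5% methyl cellulose with 0.1% Tween 80. Total plasma and liver concentrations taken 6 h post-dose. Converted to unbound values using fraction unbound in plasma and liver from equilibrium dialysis. Kpu,u = ratio of mean free liver to free plasma concentration.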

[16] = Inhibition of DNL in cynomolgus monkey assessed as fructose-induced DNL level at 10 mg/kg, po after 9 hrs relative to control; type: functional; conditions: Macaca fascicularis
Outline: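 Male cynomolgus macaques were fasted overnight and enriched with plasma D2O, then given a single 10 mg/kg PO dose. Fructose was given orally every 30 min from t = 0, with a banana at hours 2 and 3. Deuterium incorporation into plasma TG palmitate was followed over 9 h, n = 12, mean ± SEM, versus vehicle.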

Sequence of UDP-glucuronosyltransferase 1A4 (P22310 whole entry): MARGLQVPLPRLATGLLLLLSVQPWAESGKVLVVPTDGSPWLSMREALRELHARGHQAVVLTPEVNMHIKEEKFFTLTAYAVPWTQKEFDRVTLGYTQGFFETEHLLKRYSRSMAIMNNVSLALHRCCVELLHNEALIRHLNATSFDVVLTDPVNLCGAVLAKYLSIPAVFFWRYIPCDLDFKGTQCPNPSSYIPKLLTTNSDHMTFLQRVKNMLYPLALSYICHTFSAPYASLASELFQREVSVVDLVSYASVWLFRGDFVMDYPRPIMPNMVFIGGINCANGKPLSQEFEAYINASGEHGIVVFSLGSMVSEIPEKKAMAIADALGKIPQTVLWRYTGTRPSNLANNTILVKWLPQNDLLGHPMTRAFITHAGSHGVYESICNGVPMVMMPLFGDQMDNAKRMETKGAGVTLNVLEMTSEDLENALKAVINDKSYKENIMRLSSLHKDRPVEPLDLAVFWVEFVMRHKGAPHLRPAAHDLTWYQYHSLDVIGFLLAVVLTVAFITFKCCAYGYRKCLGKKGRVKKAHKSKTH
Sequence of Cytochrome P450 2C9 (P11712 whole entry, the tested form may be a part): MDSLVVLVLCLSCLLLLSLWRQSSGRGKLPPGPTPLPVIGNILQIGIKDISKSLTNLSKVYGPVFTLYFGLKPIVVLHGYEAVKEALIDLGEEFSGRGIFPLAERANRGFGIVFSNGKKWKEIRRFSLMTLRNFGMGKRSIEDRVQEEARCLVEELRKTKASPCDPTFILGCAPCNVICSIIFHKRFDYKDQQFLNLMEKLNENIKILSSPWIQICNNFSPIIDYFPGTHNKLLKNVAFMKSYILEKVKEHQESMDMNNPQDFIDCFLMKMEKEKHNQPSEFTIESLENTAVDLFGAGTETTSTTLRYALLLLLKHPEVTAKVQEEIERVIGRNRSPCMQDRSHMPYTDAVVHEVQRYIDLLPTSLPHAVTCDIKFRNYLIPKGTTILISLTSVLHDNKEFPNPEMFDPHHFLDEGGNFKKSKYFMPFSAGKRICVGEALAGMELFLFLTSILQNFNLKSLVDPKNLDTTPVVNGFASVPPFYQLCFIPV
Sequence of Acetyl-CoA carboxylase 2 (O00763 whole entry): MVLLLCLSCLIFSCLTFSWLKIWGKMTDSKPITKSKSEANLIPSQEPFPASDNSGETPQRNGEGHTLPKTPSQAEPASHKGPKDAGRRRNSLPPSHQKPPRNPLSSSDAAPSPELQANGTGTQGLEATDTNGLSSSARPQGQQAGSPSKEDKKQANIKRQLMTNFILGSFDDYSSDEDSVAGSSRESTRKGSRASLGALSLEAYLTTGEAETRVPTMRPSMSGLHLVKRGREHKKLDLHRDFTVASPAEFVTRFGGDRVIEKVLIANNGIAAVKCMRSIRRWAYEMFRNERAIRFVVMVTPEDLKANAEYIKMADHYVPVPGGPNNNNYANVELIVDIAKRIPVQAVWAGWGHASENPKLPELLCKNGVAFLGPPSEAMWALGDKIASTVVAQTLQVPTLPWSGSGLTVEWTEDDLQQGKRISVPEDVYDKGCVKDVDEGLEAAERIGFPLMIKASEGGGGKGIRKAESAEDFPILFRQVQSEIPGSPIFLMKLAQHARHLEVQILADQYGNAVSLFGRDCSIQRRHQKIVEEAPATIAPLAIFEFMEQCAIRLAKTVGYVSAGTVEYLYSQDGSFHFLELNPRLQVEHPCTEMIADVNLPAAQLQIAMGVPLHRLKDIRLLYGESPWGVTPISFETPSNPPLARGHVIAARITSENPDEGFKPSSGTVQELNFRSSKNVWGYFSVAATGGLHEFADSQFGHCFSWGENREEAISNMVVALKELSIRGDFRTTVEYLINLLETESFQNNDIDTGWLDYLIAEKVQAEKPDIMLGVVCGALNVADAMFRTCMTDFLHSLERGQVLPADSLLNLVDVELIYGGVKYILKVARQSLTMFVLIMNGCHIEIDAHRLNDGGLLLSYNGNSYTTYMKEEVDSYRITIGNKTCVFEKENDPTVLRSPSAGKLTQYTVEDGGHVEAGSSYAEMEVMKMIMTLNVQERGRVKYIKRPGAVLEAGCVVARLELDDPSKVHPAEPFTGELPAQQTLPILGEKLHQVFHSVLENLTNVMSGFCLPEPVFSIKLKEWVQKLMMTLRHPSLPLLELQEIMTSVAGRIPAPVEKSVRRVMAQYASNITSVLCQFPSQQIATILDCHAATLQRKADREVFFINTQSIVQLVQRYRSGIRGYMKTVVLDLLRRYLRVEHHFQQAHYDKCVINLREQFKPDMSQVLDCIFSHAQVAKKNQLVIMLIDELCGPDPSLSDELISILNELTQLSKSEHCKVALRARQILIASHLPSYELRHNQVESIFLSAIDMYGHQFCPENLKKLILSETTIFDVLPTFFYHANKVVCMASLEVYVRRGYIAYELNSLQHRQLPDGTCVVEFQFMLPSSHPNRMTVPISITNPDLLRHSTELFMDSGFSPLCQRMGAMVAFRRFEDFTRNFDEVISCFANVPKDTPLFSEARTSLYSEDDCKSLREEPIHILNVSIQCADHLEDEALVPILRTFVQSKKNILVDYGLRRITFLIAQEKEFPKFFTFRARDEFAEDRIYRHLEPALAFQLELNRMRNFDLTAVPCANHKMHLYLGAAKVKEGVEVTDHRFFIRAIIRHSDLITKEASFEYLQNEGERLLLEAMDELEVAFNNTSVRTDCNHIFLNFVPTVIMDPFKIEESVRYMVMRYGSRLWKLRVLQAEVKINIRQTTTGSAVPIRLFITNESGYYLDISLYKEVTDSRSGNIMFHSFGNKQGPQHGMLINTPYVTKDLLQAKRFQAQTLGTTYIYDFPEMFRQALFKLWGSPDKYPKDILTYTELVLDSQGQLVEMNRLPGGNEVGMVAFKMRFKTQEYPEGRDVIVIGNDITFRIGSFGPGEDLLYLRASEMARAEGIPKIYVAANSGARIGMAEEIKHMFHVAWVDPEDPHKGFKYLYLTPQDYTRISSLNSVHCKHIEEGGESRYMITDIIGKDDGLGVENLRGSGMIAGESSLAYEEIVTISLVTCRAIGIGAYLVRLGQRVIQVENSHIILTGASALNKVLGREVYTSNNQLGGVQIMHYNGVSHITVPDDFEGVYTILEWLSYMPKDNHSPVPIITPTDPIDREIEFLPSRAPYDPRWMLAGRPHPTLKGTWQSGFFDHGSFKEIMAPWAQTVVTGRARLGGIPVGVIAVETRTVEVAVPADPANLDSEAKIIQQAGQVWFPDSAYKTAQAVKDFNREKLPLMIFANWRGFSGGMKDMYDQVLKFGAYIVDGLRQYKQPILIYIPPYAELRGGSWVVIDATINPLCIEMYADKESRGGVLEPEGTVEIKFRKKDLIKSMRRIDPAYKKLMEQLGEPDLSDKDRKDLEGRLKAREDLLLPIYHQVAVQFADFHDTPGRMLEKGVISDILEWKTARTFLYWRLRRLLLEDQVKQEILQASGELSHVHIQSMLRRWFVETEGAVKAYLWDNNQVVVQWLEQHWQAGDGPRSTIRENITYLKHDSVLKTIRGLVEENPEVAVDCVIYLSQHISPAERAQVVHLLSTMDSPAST
Sequence of Solute carrier family 22 member 6 (Q4U2R8 whole entry): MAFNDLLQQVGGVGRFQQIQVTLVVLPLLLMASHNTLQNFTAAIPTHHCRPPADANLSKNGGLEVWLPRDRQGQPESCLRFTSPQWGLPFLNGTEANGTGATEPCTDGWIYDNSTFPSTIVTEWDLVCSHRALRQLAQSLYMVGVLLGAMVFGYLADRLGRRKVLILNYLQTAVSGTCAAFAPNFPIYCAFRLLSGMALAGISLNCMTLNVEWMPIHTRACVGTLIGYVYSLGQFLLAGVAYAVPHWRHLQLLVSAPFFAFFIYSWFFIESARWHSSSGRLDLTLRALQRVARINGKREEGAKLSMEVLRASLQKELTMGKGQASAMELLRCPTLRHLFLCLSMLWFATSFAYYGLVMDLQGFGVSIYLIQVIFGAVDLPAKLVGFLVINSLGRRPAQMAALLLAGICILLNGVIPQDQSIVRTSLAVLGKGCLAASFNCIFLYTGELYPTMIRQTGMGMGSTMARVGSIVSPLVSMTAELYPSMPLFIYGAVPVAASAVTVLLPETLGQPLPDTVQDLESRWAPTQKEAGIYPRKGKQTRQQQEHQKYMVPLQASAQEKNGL
Sequence of Cytochrome P450 2C19 (P33261 whole entry): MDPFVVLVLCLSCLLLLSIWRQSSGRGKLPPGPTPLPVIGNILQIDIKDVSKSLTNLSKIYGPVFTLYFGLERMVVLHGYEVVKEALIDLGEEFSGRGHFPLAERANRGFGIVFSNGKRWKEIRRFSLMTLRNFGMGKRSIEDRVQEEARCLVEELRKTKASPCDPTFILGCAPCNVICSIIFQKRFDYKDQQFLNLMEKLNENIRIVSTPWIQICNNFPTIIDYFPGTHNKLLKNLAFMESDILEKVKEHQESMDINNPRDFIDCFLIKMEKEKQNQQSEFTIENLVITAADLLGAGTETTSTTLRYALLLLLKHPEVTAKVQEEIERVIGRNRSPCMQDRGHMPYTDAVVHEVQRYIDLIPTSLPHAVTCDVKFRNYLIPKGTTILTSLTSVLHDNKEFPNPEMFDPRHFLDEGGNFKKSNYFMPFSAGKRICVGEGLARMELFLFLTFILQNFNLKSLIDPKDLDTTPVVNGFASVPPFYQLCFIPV
Sequence of Cytochrome P450 2C8 (P10632 whole entry): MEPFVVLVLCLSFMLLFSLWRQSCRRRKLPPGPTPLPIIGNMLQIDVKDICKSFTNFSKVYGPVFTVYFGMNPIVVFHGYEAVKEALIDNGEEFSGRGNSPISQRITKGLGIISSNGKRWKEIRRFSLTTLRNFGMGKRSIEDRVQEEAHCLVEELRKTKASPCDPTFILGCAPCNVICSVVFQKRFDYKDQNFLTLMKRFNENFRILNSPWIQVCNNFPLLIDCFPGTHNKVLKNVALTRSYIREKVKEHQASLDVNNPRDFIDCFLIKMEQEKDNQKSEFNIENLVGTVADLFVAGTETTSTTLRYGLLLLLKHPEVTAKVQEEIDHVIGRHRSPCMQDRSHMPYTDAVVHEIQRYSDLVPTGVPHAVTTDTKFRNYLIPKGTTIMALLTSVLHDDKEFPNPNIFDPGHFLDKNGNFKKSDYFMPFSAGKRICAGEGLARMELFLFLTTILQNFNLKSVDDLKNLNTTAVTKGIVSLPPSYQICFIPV

COc1cc(C(=O)N2CCC3(CC2)CC(=O)c2nn(C(C)(C)C)cc2O3)cc(-c2ccc(C(=O)O)cc2)n1
half-life [1]: 5.7 h
Tmax [2]: 0.75 h
Ratio [3]: 376
concentration at 6 h [4]: 38100 ng/mL

COc1cc(C(=O)N2CCC3(CC2)CC(=O)c2c(cnn2C(C)C)C3)cc(-c2ccc(C(=O)O)cc2)n1 [CLESACOSTAT]
IC50 (Bile salt export pump): 94 µM
IC50 (Cytochrome P450 2C9): > 50 µM
CLH [5]: 2.7 µL/min/mg
IC50 (Cytochrome P450 2C8): > 50 µM
IC50 [6]: > 30 µM
Activity (CHO): Non-Toxic
IC50 (Acetyl-CoA carboxylase 2): 0.00866 µM
solubility thermodynamic at 24 h [7]: 36 µM (≈ 18.1 µg/mL)
IC50 [8]: > 20 µM
IC50 (Cytochrome P450 2C19): > 50 µM
IC50 [9]: > 20 µM
IC50 (Acetyl-CoA carboxylase 1): 0.00753 µM
solubility thermodynamic at 24 h [10]: 234 µM (≈ 118 µg/mL)
IC50 [11]: 0.00824 µM
Activity [12]: Non-Toxic
inhibition in vivo at 300 mg/kg [13]: 29%
solubility thermodynamic at 24 h [14]: 8 µM (≈ 4.02 µg/mL)
Ratio [15]: 132
inhibition in vivo at 10 mg/kg [16]: 100%
